{"source": "ChEMBL document CHEMBL1158099", "about": "“A chemical study of cyclic depsipeptides produced by a sponge-derived fungus” (J Nat Prod, 2006)", "key": {"[1]": {"system": "L1210", "experiment": "Cytotoxicity against mouse L1210 cells by disk diffusion soft agar colony formation assay; call rule not given here", "assay_type": "functional", "in_short": "(§1)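 Cell-based soft agar disk diffusion assay, applied to extracts, partition fractions and pure compounds. Read-out is the inhibition zone in zone units. The panel covers solid tumour cells (Colon 38, Colon H116, Lung H125), leukaemia cells (L1210, CEM) and normal CFU-GM. A sample counts as solid-tumour selective when the solid tumour zone exceeds the leukaemia or normal cell zone by more than 250 units.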"}, "[2]": {"experiment": "Cytotoxicity against human H116 cells by disk diffusion soft agar colony formation assay", "assay_type": "functional", "in_short": "as §1"}, "[3]": {"experiment": "Cytotoxicity against human CFU-GM cells by disk diffusion soft agar colony formation assay", "assay_type": "cell-based", "in_short": "as §1"}, "[4]": {"system": "CCRF-CEM", "experiment": "Cytotoxicity against human CEM cells by disk diffusion soft agar colony formation assay", "assay_type": "cell-based", "in_short": "as §1"}, "[5]": {"experiment": "Cytotoxicity against human H125 cells by disk diffusion soft agar colony formation assay", "assay_type": "functional", "in_short": "as §1"}, "[6]": {"experiment": "Cytotoxicity against mouse CFU-GM cells by disk diffusion soft agar colony formation assay", "assay_type": "cell-based", "in_short": "as §1"}, "[7]": {"system": "MC-38", "experiment": "Cytotoxicity against mouse C38 cells by disk diffusion soft agar colony formation assay", "assay_type": "functional", "in_short": "as §1"}, "[8]": {"system": "Staphylococcus epidermidis", "experiment": "Antibacterial activity against Staphylococcus epidermidis", "assay_type": "functional"}, "[9]": {"system": "Enterococcus durans", "experiment": "Antibacterial activity against Enterococcus durans", "assay_type": "functional"}}, "note": "Starred links: 1 amine or outer side, 2 acyl side, 3 side chain; linkers in the order of their positions; H or OH if unused. Non-standard residues stand in square brackets, D forms with d. Residues, ends and D or L forms follow the SMILES beside them. X1 = CC(C)(O)[C@H](O[*:1])C(=O)[*:2]; dNMeF = CN[C@H](Cc1ccccc1)C(=O)O; Hica(2S) = CC(C)C[C@H](O)C(=O)O; Hiv = CC(C)[C@H](O)C(=O)O; NMeA = CN[C@@H](C)C(=O)O"}
{"smiles": "C[C@H]1CCC/C=C/[C@@H]2C[C@H](O)C[C@H]2[C@H](O)/C=C/C(=O)O1", "note": "[BREFELDIN A]", "values": [{"measurement": "Activity", "setting": "[1]", "value": 0, "unit": "Zone units"}, {"measurement": "Activity", "setting": "[2]", "value": 900, "unit": "Zone units"}, {"measurement": "Activity", "setting": "[3]", "value": 1000, "unit": "Zone units"}, {"measurement": "Activity", "setting": "[4]", "value": 0, "unit": "Zone units"}, {"measurement": "Activity", "setting": "[5]", "value": 600, "unit": "Zone units"}, {"measurement": "Activity", "setting": "[6]", "value": "Not Active"}, {"measurement": "Activity", "setting": "[7]", "value": 150, "unit": "Zone units"}]}
{"smiles": "CC(C)C[C@@H]1OC(=O)[C@H](C)NC(=O)[C@H](C(C)(C)O)OC(=O)[C@H](C)N(C)C(=O)[C@@H](C)NC(=O)[C@@H](Cc2ccccc2)N(C)C1=O", "note": "[GUANGOMIDE A] (cyclo(A[Hica(2S)][dNMeF][dA][NMeA][X1]))", "values": [{"measurement": "Activity", "setting": "[1]", "value": 0, "unit": "Zone units"}, {"measurement": "Activity", "setting": "[2]", "value": 50, "unit": "Zone units"}, {"measurement": "MIC", "setting": "[8]", "value": 100, "unit": "µg/mL"}, {"measurement": "Activity", "setting": "[3]", "value": "Not Active"}, {"measurement": "Activity", "setting": "[5]", "value": 0, "unit": "Zone units"}, {"measurement": "Activity", "setting": "[6]", "value": "Not Active"}, {"measurement": "MIC", "setting": "[9]", "value": 100, "unit": "µg/mL"}, {"measurement": "Activity", "setting": "[7]", "value": 0, "unit": "Zone units"}]}
{"smiles": "CC(C)C[C@@H]1OC(=O)[C@H](C)NC(=O)[C@H](C(C)C)OC(=O)[C@H](C)N(C)C(=O)[C@@H](C)NC(=O)[C@@H](Cc2ccccc2)N(C)C1=O", "note": "[GUANGOMIDE B] (cyclo(A[Hica(2S)][dNMeF][dA][NMeA][Hiv]))", "values": [{"measurement": "MIC", "setting": "[8]", "value": 100, "unit": "µg/mL"}, {"measurement": "MIC", "setting": "[9]", "value": 100, "unit": "µg/mL"}]}
